From ChEMBL document CHEMBL4138312 (J Med Chem, 2018)
pEC50, pIC50: −log10 of the molar value.

Columns and labels:
[1] = target: T1, Tyrosine-protein kinase JAK3 (Homo sapiens, UniProt P52333); assay: Inhibition of recombinant human JAK3 (781 to 1124 residues) expressed in insect cells using 5FAM-GEEPLYWSFPAKKK-NH2 as substrate after 10 mins by caliper assay
T1 sequence (P52333 whole entry): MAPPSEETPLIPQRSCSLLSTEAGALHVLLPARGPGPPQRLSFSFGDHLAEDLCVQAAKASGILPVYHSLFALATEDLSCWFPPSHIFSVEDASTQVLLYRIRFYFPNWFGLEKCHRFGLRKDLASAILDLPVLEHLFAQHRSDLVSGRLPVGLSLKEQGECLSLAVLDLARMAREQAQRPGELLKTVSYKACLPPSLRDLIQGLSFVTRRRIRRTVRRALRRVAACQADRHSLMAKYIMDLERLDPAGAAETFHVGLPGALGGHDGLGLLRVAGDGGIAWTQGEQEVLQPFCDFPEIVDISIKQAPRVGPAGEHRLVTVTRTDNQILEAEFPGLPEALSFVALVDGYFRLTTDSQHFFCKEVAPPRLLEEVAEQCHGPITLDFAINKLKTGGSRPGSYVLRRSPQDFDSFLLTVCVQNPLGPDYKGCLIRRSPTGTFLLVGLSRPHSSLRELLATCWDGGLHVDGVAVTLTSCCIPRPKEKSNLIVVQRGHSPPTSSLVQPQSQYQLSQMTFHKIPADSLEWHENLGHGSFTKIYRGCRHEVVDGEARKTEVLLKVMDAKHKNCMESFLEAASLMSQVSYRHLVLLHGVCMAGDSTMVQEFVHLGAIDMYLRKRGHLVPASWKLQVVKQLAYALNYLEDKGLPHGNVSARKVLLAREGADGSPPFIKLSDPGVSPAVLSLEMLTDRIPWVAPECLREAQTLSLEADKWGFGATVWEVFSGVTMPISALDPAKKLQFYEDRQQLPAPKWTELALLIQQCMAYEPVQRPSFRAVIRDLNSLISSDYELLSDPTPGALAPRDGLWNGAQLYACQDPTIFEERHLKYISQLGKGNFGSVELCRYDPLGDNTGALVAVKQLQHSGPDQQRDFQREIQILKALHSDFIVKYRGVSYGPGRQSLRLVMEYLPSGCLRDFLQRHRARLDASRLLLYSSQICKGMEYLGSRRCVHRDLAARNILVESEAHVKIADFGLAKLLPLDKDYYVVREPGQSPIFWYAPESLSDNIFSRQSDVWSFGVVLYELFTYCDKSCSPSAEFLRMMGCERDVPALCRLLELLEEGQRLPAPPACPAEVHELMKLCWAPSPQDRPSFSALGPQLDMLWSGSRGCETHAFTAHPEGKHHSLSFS
Summary of the method: (§1)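 Biochemical kinase inhibition IC50 measured at 5 mM ATP. Values are the geometric mean of at least two independent experiments.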

[2] = target: Tyrosine-protein kinase JAK2 (Homo sapiens, UniProt O60674); assay: Inhibition of recombinant human JAK2 (831 to 1132 residues) expressed in insect cells using 5FAM-GEEPLYWSFPAKKK-NH2 as substrate after 10 mins by caliper assay; summary of the method: as §1
Homo sapiens = species on record: Homo sapiens; assay: Selectivity ratio of IC50 for recombinant human JAK2 (831 to 1132 residues) expressed in insect cell to IC50 for cytoplasmic recombinant human GST-tagged JAK1 (886 to 1154 residues) expressed in baculovirus
Summary of the method: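 Biochemical IC50s measured against JAK1 and JAK2 at 5 mM ATP. Each IC50 is the geometric mean of at least two independent experiments. The ratio is the JAK2 IC50 divided by the JAK1 IC50.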

[3] = target: T2, Tyrosine-protein kinase JAK1 (Homo sapiens, UniProt P23458); assay: Inhibition of cytoplasmic recombinant human GST-tagged JAK1 (886 to 1154 residues) expressed in insect cells using FITC-C6-KKHTDDGYMPMSPGVA-NH as substrate after 10 mins by caliper assay; summary of the method: as §1
[4] = Octanol-water partition coefficient, log D of the compound in sodium phosphate buffer at pH 7.4 after 5 hrs by shake-flask assay; type: physicochemical
[5] = target: T2, Tyrosine-protein kinase JAK1; assay: Inhibition of JAK1 in human NCI-H1975 cells assessed as reduction in STAT3 phosphorylation after 1 hr by ELISA; type: cell-based
Summary of the method: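 Cellular mode-of-action assay in NCI-H1975 cells, read as inhibition of STAT3 phosphorylation. EC50 was derived.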

[6] = Intrinsic clearance in human liver microsomes; type: ADME, microsome; conditions: read-out: CLH
A549 = assay: Antiproliferative activity against human A549 cells after 48 hrs by Alamar Blue based assay; type: functional; conditions: A549, 48 h
Summary of the method: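 Antiproliferation assay in A549 cells, reported as GI50.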

[7] = target: Non-receptor tyrosine-protein kinase TYK2 (Homo sapiens, UniProt P29597); assay: Inhibition of recombinant human N-terminal GST-tagged TYK2 (871 to 1187 residues) expressed in baculovirus expression system using 5FAM-GEEPLYWSFPAKKK-NH2 as substrate after 10 mins by caliper assay; summary of the method: as §1
Non-receptor tyrosine-protein kinase TYK2, sequence (P29597 whole entry, the tested form may be a part): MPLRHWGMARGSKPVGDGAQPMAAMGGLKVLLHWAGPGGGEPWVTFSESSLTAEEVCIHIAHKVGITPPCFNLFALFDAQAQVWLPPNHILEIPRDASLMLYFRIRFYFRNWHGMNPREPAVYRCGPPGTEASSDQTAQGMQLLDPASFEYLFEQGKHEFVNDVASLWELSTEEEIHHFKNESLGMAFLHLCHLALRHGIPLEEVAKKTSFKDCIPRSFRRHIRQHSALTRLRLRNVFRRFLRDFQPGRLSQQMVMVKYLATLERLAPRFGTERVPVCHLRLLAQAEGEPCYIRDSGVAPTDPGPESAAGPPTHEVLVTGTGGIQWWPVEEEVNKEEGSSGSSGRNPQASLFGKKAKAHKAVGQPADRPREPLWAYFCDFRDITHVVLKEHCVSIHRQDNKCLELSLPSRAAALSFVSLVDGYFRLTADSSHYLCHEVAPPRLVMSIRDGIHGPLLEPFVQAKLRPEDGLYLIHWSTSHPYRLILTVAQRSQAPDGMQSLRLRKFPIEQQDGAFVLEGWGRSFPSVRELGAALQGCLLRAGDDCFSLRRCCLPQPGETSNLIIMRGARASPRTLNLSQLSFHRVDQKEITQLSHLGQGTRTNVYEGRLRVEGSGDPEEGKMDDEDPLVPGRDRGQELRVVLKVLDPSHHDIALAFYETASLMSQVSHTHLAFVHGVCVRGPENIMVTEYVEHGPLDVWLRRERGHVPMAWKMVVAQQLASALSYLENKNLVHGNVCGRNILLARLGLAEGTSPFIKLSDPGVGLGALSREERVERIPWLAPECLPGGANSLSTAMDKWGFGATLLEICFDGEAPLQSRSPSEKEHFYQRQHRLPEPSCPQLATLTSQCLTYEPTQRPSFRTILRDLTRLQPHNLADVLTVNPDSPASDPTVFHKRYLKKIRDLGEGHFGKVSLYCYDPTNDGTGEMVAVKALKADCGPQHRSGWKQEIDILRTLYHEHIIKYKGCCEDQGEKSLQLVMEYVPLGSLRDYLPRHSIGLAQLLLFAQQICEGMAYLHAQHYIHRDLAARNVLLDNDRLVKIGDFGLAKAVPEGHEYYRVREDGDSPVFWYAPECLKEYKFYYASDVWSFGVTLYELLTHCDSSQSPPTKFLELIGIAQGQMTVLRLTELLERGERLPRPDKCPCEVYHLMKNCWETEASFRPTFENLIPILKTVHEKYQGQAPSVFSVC

T2 sequence (P23458 whole entry, the tested form may be a part): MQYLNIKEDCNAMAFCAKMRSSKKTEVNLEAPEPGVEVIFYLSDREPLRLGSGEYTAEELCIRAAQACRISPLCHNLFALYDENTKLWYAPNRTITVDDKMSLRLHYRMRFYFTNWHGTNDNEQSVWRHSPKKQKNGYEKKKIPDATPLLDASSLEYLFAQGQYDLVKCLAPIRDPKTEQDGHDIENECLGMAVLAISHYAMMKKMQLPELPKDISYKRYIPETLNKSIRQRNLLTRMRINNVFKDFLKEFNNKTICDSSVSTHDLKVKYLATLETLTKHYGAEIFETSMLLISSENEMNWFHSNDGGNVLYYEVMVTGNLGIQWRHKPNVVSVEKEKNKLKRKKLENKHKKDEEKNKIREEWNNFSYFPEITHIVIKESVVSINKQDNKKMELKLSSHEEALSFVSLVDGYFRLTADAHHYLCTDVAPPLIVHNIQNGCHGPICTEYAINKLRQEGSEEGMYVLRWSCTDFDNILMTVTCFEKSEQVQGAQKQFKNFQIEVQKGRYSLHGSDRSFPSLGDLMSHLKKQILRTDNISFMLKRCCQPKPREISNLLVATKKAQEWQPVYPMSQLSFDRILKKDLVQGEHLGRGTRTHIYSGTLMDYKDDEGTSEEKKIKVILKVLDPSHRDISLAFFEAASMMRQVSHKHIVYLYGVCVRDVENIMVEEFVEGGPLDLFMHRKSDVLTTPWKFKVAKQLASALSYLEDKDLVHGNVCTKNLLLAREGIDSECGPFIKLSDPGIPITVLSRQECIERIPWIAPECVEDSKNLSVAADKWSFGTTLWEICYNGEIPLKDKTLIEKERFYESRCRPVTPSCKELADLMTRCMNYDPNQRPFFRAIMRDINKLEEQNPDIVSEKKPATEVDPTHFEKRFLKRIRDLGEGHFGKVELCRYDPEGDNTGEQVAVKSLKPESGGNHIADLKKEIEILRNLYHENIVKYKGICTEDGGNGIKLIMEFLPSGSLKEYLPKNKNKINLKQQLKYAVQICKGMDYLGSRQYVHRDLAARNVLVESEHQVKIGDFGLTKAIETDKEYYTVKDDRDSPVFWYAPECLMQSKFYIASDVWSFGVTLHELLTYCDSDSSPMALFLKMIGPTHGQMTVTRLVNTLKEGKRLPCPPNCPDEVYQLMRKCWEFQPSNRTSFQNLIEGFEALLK
Tyrosine-protein kinase JAK2, sequence (O60674 whole entry, the tested form may be a part): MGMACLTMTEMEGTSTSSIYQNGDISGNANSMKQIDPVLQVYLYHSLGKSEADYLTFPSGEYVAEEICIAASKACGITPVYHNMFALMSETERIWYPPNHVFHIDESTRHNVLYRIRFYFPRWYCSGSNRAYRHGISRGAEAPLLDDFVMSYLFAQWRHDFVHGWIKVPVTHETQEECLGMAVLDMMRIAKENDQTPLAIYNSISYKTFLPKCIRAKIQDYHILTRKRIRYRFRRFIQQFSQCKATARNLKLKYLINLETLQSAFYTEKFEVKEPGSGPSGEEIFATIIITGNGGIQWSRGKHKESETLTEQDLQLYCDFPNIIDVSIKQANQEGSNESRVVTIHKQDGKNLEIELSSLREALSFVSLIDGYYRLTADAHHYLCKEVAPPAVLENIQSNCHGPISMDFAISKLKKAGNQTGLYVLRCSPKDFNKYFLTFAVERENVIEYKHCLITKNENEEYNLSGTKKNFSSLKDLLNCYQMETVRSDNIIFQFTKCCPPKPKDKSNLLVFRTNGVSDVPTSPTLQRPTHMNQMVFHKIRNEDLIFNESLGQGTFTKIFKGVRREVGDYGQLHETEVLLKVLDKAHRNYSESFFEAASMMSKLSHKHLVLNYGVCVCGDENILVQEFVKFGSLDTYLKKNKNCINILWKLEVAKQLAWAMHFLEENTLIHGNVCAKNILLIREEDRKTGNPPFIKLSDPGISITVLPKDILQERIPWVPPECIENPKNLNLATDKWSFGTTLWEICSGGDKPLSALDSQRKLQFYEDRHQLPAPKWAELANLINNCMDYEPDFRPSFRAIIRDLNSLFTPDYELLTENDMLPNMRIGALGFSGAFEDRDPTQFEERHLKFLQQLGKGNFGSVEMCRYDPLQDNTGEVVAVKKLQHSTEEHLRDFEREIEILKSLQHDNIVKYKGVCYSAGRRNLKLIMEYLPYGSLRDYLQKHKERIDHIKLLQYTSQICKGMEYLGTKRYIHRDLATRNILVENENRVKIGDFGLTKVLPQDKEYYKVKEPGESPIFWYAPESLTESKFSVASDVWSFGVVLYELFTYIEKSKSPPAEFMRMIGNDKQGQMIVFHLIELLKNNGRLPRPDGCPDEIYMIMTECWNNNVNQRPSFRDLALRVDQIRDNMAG

Row | SMILES | pIC50 [1] | pIC50 [2] | Ratio IC50 (Homo sapiens) | pIC50 [3] | logD at 5 h [4] | pEC50 [5] | microsomal CLint [6] | GI50 (A549) | pIC50 [7]
1 | Cc1cnc(Nc2cc(N3CCNCC3)cc(S(C)(=O)=O)c2)nc1Nc1cccc(CO)c1 | < 4.52 | 6.02 | – | > 8.52 | 1.09 | 6.30 | – | – | –
2 | Cc1cnc(Nc2cc(N3CCOCC3)cc(S(C)(=O)=O)c2)nc1Nc1cccc(CO)c1 | < 4.52 | 6.38 | 32 | 7.89 | – | – | – | – | –
3 | Cc1cnc(Nc2cc(N3C[C@@H]4C[C@H]3CN4C)cnc2F)nc1Nc1cccc(CO)c1 | < 4.52 | < 4.52 | – | 7.40 | – | 7.17 | – | 253 nM | –
4 | Cc1cnc(Nc2cc(N3C[C@@H]4C[C@H]3CN4C)ccc2F)nc1Nc1cccc(CO)c1 | < 4.52 | < 4.52 | – | 6.93 | – | 7.00 | – | – | –
5 | Cc1cnc(Nc2cc(N3C[C@@H]4C[C@H]3CN4C)cc(C(F)F)c2F)nc1Nc1cccc(CO)c1 | < 4.52 | < 4.52 | – | 7.26 | – | 7.59 | – | – | –
6 | CN1CCN(c2cc(Nc3nccc(Nc4ccc(F)c(Cl)c4F)n3)cc(S(C)(=O)=O)c2)CC1 | 6.33 | 7.44 | > 10 | > 8.52 | – | – | – | – | –
7 | Cc1cnc(Nc2cc(N3C[C@@H]4C[C@H]3CN4C)cnc2F)nc1N[C@H](C)C(C)C | – | < 4.52 | – | 7.59 | – | 7.30 | – | – | 4.61
8 | CCC(CC)Nc1nc(Nc2cc(N3C[C@@H]4C[C@H]3CN4C)cnc2F)ncc1C | < 4.52 | < 4.52 | – | 7.54 | – | 7.36 | – | > 10000 nM | < 4.52
9 | Cc1cnc(Nc2cc(N3C[C@@H](C)N[C@@H](C)C3)cc(S(C)(=O)=O)c2)nc1Nc1cccc(CO)c1 | < 4.52 | 6.00 | – | 8.30 | 1.24 | 6.49 | – | – | –

The remaining lines, values ahead:

Row | pIC50 [1] | pIC50 [2] | Ratio IC50 (Homo sapiens) | pIC50 [3] | logD at 5 h [4] | pEC50 [5] | microsomal CLint [6] | GI50 (A549) | pIC50 [7] | SMILES
10 | 6.43 | > 8.52 | < 0.75 | 8.40 | – | – | – | – | – | Cc1cnc(Nc2cc(N3CCOCC3)cc(N3CCOCC3)c2)nc1Nc1cccc(CO)c1
11 | < 4.52 | 6.09 | – | 8.22 | 1.29 | < 5.52 | – | – | – | Cc1cnc(Nc2cc(N3CCN(CCO)CC3)cc(S(C)(=O)=O)c2)nc1Nc1cccc(CO)c1
12 | < 4.52 | 6.03 | > 309 | > 8.52 | 1.74 | 7.00 | 59.5 µL/min/mg | – | – | Cc1cnc(Nc2cc(N3CCN(C)CC3)cc(S(C)(=O)=O)c2)nc1Nc1cccc(CO)c1
13 | < 4.55 | 5.93 | – | > 8.52 | 0.82 | 7.04 | 7.32 µL/min/mg | – | – | Cc1cnc(Nc2cc(N3C[C@@H]4C[C@H]3CN4C)cc(S(C)(=O)=O)c2)nc1Nc1cccc(CO)c1
14 | 4.74 | 6.42 | – | 7.80 | – | 7.43 | – | – | – | Cc1cnc(Nc2cc(C(F)F)cc(N3C[C@@H]4C[C@H]3CN4C)c2)nc1Nc1cccc(CO)c1
15 | < 4.52 | 5.19 | 150 | 7.38 | 1.84 | – | – | – | – | CN1CCN(c2cc(Nc3ncc(F)c(Nc4cccc(CO)c4)n3)cc(S(C)(=O)=O)c2)CC1
16 | 5.18 | 6.44 | > 120 | > 8.52 | 2.43 | – | – | – | – | CN1CCN(c2cc(Nc3ncc(Br)c(Nc4cccc(CO)c4)n3)cc(S(C)(=O)=O)c2)CC1
17 | 4.69 | 6.45 | 6.5 | 7.26 | – | – | – | – | – | Cc1cnc(Nc2cccc(N3CCN(C)CC3)c2)nc1Nc1cccc(CO)c1
18 | 4.90 | 6.14 | > 240 | > 8.52 | 2.16 | – | – | – | – | CN1CCN(c2cc(Nc3ncc(Cl)c(Nc4cccc(CO)c4)n3)cc(S(C)(=O)=O)c2)CC1
19 | 4.61 | 6.46 | – | 8.00 | 1.74 | < 5.52 | – | – | – | CC(=O)N1CCN(c2cc(Nc3ncc(C)c(Nc4cccc(CO)c4)n3)cc(S(C)(=O)=O)c2)CC1
20 | < 4.52 | 5.99 | – | 7.92 | 1.9 | 6.72 | – | – | – | COCCN1CCN(c2cc(Nc3ncc(C)c(Nc4cccc(CO)c4)n3)cc(S(C)(=O)=O)c2)CC1
21 | < 4.52 | 4.86 | 140 | 7.00 to 8.52 | 1.75 | – | – | – | – | CN1CCN(c2cc(Nc3nccc(Nc4cccc(CO)c4)n3)cc(S(C)(=O)=O)c2)CC1
